Assay results published in article PMC4833523 (Bioorganic & medicinal chemistry letters, 2016).

Experiments:
[1] = Rat microsomal intrinsic clearance / predicted hepatic clearance; assay type: in vitro ADME; conditions: predicted hepatic clearance from rat microsomal intrinsic clearance
Rat IV PBL = assay type: in vivo; conditions: compared to 4
[2] = Human microsomal intrinsic clearance / predicted hepatic clearance; assay type: in vitro ADME; conditions: compared to 4
[3] = Rat brain homogenate binding; assay type: in vitro ADME; conditions: compared to 4
human mGlu1 = human mGlu1 (Homo sapiens, UniProt Q13255); test: Calcium mobilization mGlu1 PAM assay; assay type: cell-based
Chain of human mGlu1 (Q13255 19-1194): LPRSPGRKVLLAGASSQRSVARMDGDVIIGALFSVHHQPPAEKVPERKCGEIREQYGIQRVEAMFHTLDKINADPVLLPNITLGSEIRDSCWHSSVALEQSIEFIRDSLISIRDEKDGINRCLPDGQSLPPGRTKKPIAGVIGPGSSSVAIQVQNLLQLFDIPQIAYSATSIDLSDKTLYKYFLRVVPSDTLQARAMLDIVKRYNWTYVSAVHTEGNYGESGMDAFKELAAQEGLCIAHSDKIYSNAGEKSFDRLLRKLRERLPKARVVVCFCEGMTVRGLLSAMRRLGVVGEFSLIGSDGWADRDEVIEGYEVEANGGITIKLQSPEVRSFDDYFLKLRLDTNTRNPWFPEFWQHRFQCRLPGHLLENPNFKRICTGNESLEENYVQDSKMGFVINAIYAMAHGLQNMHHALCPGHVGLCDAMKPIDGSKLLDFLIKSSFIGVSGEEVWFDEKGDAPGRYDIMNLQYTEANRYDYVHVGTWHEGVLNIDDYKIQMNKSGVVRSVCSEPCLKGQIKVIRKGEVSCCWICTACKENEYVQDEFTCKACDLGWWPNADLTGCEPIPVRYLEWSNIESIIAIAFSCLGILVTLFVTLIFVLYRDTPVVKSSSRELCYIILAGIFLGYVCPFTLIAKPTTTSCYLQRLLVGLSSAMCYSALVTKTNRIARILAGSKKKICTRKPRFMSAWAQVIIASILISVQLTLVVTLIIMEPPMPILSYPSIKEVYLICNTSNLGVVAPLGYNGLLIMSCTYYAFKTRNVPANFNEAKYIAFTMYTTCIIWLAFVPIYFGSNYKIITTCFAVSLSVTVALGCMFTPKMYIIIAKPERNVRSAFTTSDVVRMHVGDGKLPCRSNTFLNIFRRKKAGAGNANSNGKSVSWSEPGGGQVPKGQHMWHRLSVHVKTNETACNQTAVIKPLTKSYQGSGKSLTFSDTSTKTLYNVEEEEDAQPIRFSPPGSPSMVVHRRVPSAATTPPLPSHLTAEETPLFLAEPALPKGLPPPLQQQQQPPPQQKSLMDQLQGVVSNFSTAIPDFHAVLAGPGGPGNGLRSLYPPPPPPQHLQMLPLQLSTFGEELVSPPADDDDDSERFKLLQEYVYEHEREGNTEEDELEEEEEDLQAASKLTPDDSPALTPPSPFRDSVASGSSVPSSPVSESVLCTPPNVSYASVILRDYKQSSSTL
How it was run: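 Calcium mobilization read-out on human mGlu1. Test compounds were first triaged in a 10 μM single-point screen with an EC20 concentration of glutamate. Those selected then got full concentration-response curves. Values are the average of three independent experiments, each run in triplicate.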

Row | SMILES | Rat CLhep [1] [mL/min/kg] | fold improvement in Kp (CNS exposure) over 4 (Rat IV PBL) | mGlu1 PAM activity in words (human mGlu1) | also measured
1 | CC(C)c1csc(NC(=O)C2c3ccccc3Oc3ccccc32)n1 [9b] | 64 | ~ 3 fold |  | 
2 | N#Cc1csc(NC(=O)C2c3ccccc3Oc3ccccc32)n1 [9a] | 62.2 | ~ 4 fold |  | reduction of human microsomal intrinsic clearance [2]: ~ 50%; enhancement of free drug in brain [3]: > 10 fold
3 | O=C(Nc1nc2ccccc2s1)C1c2ccccc2Oc2ccccc21 [9f] |  |  |  | fold increase in potency on replacing thiazole 9e (human mGlu1; 9f versus 9e): ~3 fold
4 | O=C(Nc1ccccn1)C1c2ccccc2Oc2ccccc21 [9h] |  |  | moderate activity | 
5 | Cc1nc(NC(=O)C2c3ccccc3Oc3ccccc32)sc1C [9g] |  |  | weak PAM activity | 
